Active and inactive are the calls of the source. The calls are words filed in the database; no cut-off is given here.
Experiments:
Bos taurus = species on record: Bos taurus; test: Inhibition of beef liver mitochondrial MAOB at 200 uM
[1] = Inhibition of baboon liver mitochondrial MAOB; set-up: species or system Papio hamadryas
Papio hamadryas = species on record: Papio hamadryas; test: Inhibition of baboon liver mitochondrial MAOB at 5.20 uM
Outline: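 Time-dependence test: baboon liver mitochondria (0.3 mg protein/mL) were preincubated with inhibitor at 5.20 µM in 100 mM sodium phosphate, pH 7.4, for 0, 15, 30 and 60 min at 37 °C. This was then diluted to 0.15 mg protein/mL with 90 µM MMTP, giving a final inhibitor concentration of 2.60 µM. Incubated 15 min at 37 °C, stopped with perchloric acid, and MMDP⁺ was measured.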

| Compound | Activity (Bos taurus) | Ki [1] | Activity (Papio hamadryas) |
| --- | --- | --- | --- |
| Cn1ccc(-c2ccccc2)c1 | inactive | 118 µM | – |
| Cn1ccc(-c2ccc(Br)cc2)c1 | inactive | 6.65 µM | – |
| Cn1ccc(-c2cccc(C(F)(F)F)c2)c1 | inactive | 6.55 µM | – |
| COc1ccc(-c2ccn(C)c2)cc1 | inactive | 36.5 µM | – |
| COc1cccc(-c2ccn(C)c2)c1 | inactive | 41.7 µM | – |
| Cc1ccc(-c2ccn(C)c2)cc1 | inactive | 22.5 µM | – |
| Cn1ccc(-c2ccc(Cl)cc2)c1 | inactive | 18.4 µM | – |
| Cn1ccc(-c2ccc(C(F)(F)F)cc2)c1 | inactive | 1.3 µM | Active |
| Cn1ccc(-c2ccc(F)cc2)c1 | inactive | 31 µM | – |

Further lines, results first:

| Activity (Bos taurus) | Ki [1] | Activity (Papio hamadryas) | Compound |
| --- | --- | --- | --- |
| inactive | 20.9 µM | – | Cn1ccc(-c2cccc(Cl)c2)c1 |
| inactive | 38.9 µM | – | Cn1ccc(-c2cccc(F)c2)c1 |
| inactive | 14.3 µM | – | Cn1ccc(-c2cccc(Br)c2)c1 |
| inactive | 56 µM | – | Cc1cccc(-c2ccn(C)c2)c1 |
